Consider one compound from PubChem BioAssay AID588817 (The Scripps Research Institute Molecular Screening Center, 2011).

Activity calls are given as the source filed them.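 How the source made its calls: active means compounds cutting probe labeling of the enzyme in cells by at least 50% at 0.1 µM; inactive means under 50% inhibition at that dose.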

This test addresses Platelet-activating factor acetylhydrolase (Mus musculus) (UniProt Q60963). The experiment in a line: in situ blockade of mouse pPAFAH activity – cell-based, gel-based competitive ABPP, fluorescence, late-stage follow-up (AID 588817). Particulars: HEK293T overexpressing mouse pPAFAH, 4 h; at 10 µM (top of the series). The method in brief:
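Test system: mouse pPAFAH-transfected 293T cells / Buffer or medium: serum-free medium during compound treatment / Doses: four-point series of 10, 1, 0.1, 0.01 µM final / Times: 4 h compound treatment, 30 min probe labelling, 37 °C / Measured by: gel fluorescence band intensity after SDS-PAGE / Controls: DMSO high control, blank-gel background low control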

Sequence of Platelet-activating factor acetylhydrolase (Mus musculus) (Q60963 whole entry, looked up): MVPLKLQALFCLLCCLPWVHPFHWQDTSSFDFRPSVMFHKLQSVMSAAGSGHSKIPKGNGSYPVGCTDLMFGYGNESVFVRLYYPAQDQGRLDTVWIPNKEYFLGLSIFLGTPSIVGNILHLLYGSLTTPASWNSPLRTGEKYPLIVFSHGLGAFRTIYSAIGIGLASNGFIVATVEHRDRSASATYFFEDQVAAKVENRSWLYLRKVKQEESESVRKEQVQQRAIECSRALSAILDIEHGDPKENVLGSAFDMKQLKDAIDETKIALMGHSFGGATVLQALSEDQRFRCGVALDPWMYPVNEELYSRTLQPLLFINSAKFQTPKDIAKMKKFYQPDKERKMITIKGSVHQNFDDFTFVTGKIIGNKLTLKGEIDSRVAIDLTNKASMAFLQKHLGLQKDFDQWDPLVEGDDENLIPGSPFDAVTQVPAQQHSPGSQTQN

Take `Cc1cc(N2CCN(C(=O)Oc3ccc(-c4ccccc4)cn3)CC2)c2ccccc2n1`: the inhibition (as a rule, the share of the control response that was lost under treatment) was 100% (active).
